Compound activity (PubChem BioAssay)
Shown are actives, neighbours in structure and some others; about 4.6% of the full set was active somewhere.
PfM18AAP inh-1: PfM18AAP inhibitors, malaria aminopeptidase, primary screen, biochemical, QFRET, recombinant enzyme; M18 aspartyl aminopeptidase (Plasmodium falciparum 3D7); H-Glu-NHMec fluorogenic cleavage; inhibition, % at 7.35 µM; actives 1.2% (n = 290,000); AID 1822, 2009;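 active = inhibition above the campaign mean inhibition over all tested compounds plus 3 SD, cut at about 28% in these data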;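 also: 0% = plate median of test compound wells and 100% = 2 mM ZnCl2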
ALR inh: inhibitors of human ALR sulfhydryl oxidase, primary screen, biochemical, H2O2 detection, HRP-luminol luminescence, single point; FAD-linked sulfhydryl oxidase ALR (Homo sapiens), P55789; actives 3.8% (n = 290,000); purified ALR, DTT oxidation; inhibition, % (concentration not given with the values);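 active = mean replicate inhibition above about 79%, with every replicate also reaching it, limit read from the data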
Target sequence (P55789 whole entry, looked up): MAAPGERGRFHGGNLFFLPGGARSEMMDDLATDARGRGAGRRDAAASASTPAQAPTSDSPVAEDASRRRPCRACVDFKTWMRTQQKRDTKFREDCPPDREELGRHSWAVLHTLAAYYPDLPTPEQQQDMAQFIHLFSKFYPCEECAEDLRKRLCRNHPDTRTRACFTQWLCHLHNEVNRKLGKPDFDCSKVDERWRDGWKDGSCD
FAS-TE inh: FAS thioesterase domain inhibitors, primary screen, biochemical, fluorescence intensity, uHTS | Fatty acid synthase (Homo sapiens), P49327 | recombinant FAS-TE, OMFH fluorogenic substrate, fluorescence endpoint | inhibition, % at 15 µM | actives 0.67% (n = 360,000) | AID 602261, 2012;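 active = compounds whose normalised, plate-corrected inhibition of enzyme fluorescence in the single-dose primary screen is 50% or more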;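 also: 0% = DMSO with enzyme and 100% = substrate without enzyme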
Rtt109 HAT inh: inhibitors of C. albicans Rtt109/Vps75 HAT, primary screen, biochemical, ThioGlo CoA-SH fluorescence, plate reader | actives 0.16% (n = 330,000) | purified Rtt109/Vps75, 4 h | inhibition, % at 34.9 µM;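 active = inhibition of at least 50% in every replicate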
UCH37 inh: inhibitors of human UCH37 deubiquitinase, primary screen, biochemical, Ub-AMC cleavage, fluorescence. purified proteasome/UCH37. actives 0.33% (n = 330,000). inhibition, % (concentration not given with the values). AID 588478, 2011;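 active = mean inhibition over replicate wells above about 20%, limit read from the data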;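 also: 0% = compound-free wells with enzyme and 100% = wells lacking proteasome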
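Assay system: Proteasome-bound UCH37. Buffer or medium: pH 7.4 Tris-HCl (50 mM) with ovalbumin, ATP-MgCl2, DTT. Incubation: 30 min preincubation with enzyme, 25 min cleavage at room temperature. Measured by: fluorescence, ex 355 nm, em 460 nm. Read-out basis: percent inhibition. Control set: wells without proteasome as full block, compound-free enzyme plus substrate as uninhibited.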
HDAC3 inhib: HDAC3 deacetylase inhibitors, primary screen, biochemical, fluorescence, cell-free homogeneous | Histone deacetylase 3 (Homo sapiens), O15379 | recombinant HDAC3, fluorogenic peptide/trypsin coupled | inhibition, % at 8.3 µM | actives 0.15% (n = 320,000) | AID 2718, 2010; in the data active = inhibition above about 26%, passing the limit was not always enough
PfM18AAP inh-2: PfM18AAP inhibitors, malaria aminopeptidase, confirmation, biochemical, QFRET, recombinant enzyme, triplicate | shares compounds with PfM18AAP inh-1 | H-Glu-NHMec fluorogenic cleavage | inhibition, % at 7.35 µM | actives 28% (n = 2,400);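 active = mean inhibition over replicate wells above the hit cutoff set for the earlier primary screen, cut at about 29% in these data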;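 also: 0% = median of test compound wells and 100% = 2 mM ZnCl2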
CTSL1 confirm: cathepsin L1 inhibitors, retest, confirmation, counter-screen for PFM18AAP inhibitor project, biochemical, QFRET, triplicate. inhibition, % at 5.96 µM. shares compounds with PfM18AAP inh-1. 2,400 tested, under 10 active. purified cathepsin L1, Z-Leu-Arg-MCA fluorescence;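 active = average inhibition across replicates above the hit cutoff set in the earlier primary screen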;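 also: 0% = median of test compound wells and 100% = Z-Phe-Ala-diazomethylketone 1 µM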
Target sequence (P07711 whole entry, looked up): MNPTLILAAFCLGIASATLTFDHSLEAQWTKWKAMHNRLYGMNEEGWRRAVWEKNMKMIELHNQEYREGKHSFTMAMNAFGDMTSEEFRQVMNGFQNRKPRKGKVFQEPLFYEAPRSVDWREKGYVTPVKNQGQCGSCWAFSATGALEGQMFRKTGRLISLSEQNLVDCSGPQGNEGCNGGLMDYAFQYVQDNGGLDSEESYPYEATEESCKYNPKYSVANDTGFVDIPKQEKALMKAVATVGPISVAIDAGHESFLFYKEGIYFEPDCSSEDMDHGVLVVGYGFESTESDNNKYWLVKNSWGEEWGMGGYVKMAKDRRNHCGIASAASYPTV
Starred values were filed as active, the others as inactive; / = no result given.

SMILES	PfM18AAP inh-1	ALR inh	FAS-TE inh	Rtt109 HAT inh	UCH37 inh	HDAC3 inhib	PfM18AAP inh-2	CTSL1 confirm
O=C1C(Cl)=C(NCC2CCCO2)C(=O)N1c1ccccc1 (stereo unspecified)	9	0	-6	-2	6	10	/	/
COc1ccc(C=NNC(=O)Cc2cccs2)cc1	/	/	/	/	9	/	/	/
Cn1c(-c2cccc3ccccc23)n[nH]c1=S	37*	-3	-13	-3	4	12	-12	-7
O=S(=O)(NNc1ccc(Cl)nn1)c1ccc(F)cc1	69*	-2	-12	-1	-22	5	64*	1
O=C(NNc1cccc(Cl)n1)Nc1cccc(Cl)c1	52*	5	4	-4	2	1	49*	2
COc1ccc(C=NNC(=O)c2ccncc2)cc1CN1CCCc2ccccc21	/	/	/	/	6	/	/	/
COc1cc(C=NNC(=S)NCC2CCCO2)cc(OC)c1OC (stereo unspecified)	/	/	/	/	5	/	/	/
COc1cccc(NC(=S)NN=C2CC(C)(C)Oc3ccc(O)cc32)c1	/	/	/	/	-14	/	/	/
NC(=O)c1cc(Cc2ccccc2)sc1NC(=O)c1ccco1	35*	17	11	-23	-20	3	-21	6
Nc1sc(-c2ccccc2)cc1C(=O)NN=Cc1ccc(Cl)cc1	/	/	/	/	-40	/	/	/
COc1cccc(NC(=O)CNCc2ccccc2)c1	-10	4	-2	9	4	12	/	/
CN1CCN(CCC(=O)NN=C/C=C2\N(C)c3ccccc3C2(C)C)CC1	/	/	/	/	7	/	/	/
CC(=O)OC[C@H]1O[C@@H](ON=CC[C@@H]2C=C[C@H](OC(C)=O)[C@@H](COC(C)=O)O2)[C@H](OC(C)=O)[C@@H](OC(C)=O)[C@@H]1OC(C)=O	/	/	/	/	12	/	/	/
COC(=O)c1cnn(-c2nc(OC)cc(OC)n2)c1C	1	-2	-9	-7	2	-7	/	/
O=C(CSc1ncccn1)Nn1cnnc1	46*	1	-7	-16	0	3	44*	-4
NS(=O)(=O)c1ccc(NC(=S)NC2CCCCCC2)cc1	44*	96*	-6	-5	3	-3	0	3
CCOC(=O)Cc1csc(NC(=O)CSc2nnc(-c3ccc(NS(=O)(=O)CC)cc3)o2)n1	39*	98*	-15	-3	-1	-7	-13	4
NC(=O)NC(=O)C(Nc1ccc(N2CCCCC2)cc1)c1ccccc1 (stereo unspecified)	41*	99*	-3	-2	-1	0	-35	-5
COc1ccc(/C=C2/C(=N)N3N=C(CC(=O)N4CCCC4)SC3=NC2=O)cc1	-6	14	-6	18	16	1	/	/
CC(=O)Nc1nonc1NC(=O)CSc1ncn[nH]1	48*	-1	-5	14	-3	6	40*	0
O=C(CNC(=O)c1cccc(Br)c1)NN=Cc1cccnc1	/	/	/	/	0	/	/	/
CCCC12CN3CCN(CC(C3)C1=NNC(=O)c1ccc(C(C)(C)C)cc1)C2	/	/	/	/	5	/	/	/
CCCCn1cnc2c(=S)nc(N)[nH]c21	40*	18	-4	26	9	14	-10	-5
NC(N)=N/N=C/c1cccc([N+](=O)[O-])c1O	43*	0	-8	/	/	3	-6	-1
CCCn1cnc2c(=S)nc(N)[nH]c21	57*	9	-3	-3	10	10	-20	3
SMILES	PfM18AAP inh-1	ALR inh	FAS-TE inh	Rtt109 HAT inh	UCH37 inh	HDAC3 inhib	PfM18AAP inh-2	CTSL1 confirm
Cc1cc(=O)[nH]c(NN=Cc2cc(C)n(-c3ccccc3)c2C)n1	/	/	/	/	3	/	/	/
CC(=NNC(=O)Nc1ccccc1)c1ccc(C)cc1	/	/	/	/	2	/	/	/
CC1(CC(=O)NN=Cc2cc(Br)c(O)cc2O)OCCO1	/	/	/	/	-1	/	/	/
COC(=O)C1=C(C(=O)c2ccc(C)cc2)C(c2ccc(OC)c(OC)c2)n2nnnc2N1 (stereo unspecified)	47*	1	-4	-1	6	13	-32	2
O=P(C(=NO)Sc1ccccc1)(N1CCOCC1)N1CCOCC1	/	/	/	/	2	/	/	/
COc1cc(C2Nc3ccccc3C(=O)N2c2ccccc2)ccc1O (stereo unspecified)	0	/	0	-5	-36	5	/	/
CC1(c2ccc([N+](=O)[O-])cc2)Nc2ccccc2S1 (stereo unspecified)	35*	11	23	1	4	-1	-29	0
O=C(NN=Cc1ccc2ccccc2c1)c1ccc(COc2ccc3c(c2)CCC3)o1	/	/	/	/	-35	/	/	/
O=C(Cc1ncn[nH]1)NCCc1ccccc1	32*	-7	-7	8	1	12	40*	2
COc1ccc(C(=O)NN=Cc2cc(Br)ccc2O)cc1OC	/	/	/	/	-5	/	/	/
S=C(NN=Cc1ccc2ncccc2c1)Nc1cccnc1	/	/	/	/	4	/	/	/
NC(=O)c1sc(=S)n(-c2ccc(Br)cc2)c1N	38*	95*	9	-16	13	7	-41	0
O=C(CSc1nc2[nH]ncc2c(=O)[nH]1)c1ccccc1	48*	24	-1	/	4	-6	40*	4
O=C1C(=O)c2c(C(=O)c3ccccc3)coc2-c2ccccc21	10	51	6	-11	9	1	/	/
Cc1cc2oc(=O)sc2cc1NS(=O)(=O)c1ccccc1	36*	/	1	0	1	5	-30	0
Cc1ccccc1COC(=O)c1cc([N+](=O)[O-])ccc1N1CCOCC1	8	-2	36	11	4	10	/	/
COC(=O)CSc1ccccc1C(=O)OC	2	-4	-11	14	-5	0	/	/
COC(=O)c1ccc(CSC(=N)N)o1	4	/	1	-51	9	2	/	/
CCOC(=O)NC1(Nc2cccc(Cl)c2)Oc2ccccc2O1	52*	/	4	-21	1	1	63*	1
O=C(NC(=S)Nn1cnnc1)c1ccccc1Br	79*	3	-4	-6	6	4	78*	-6
O=C(CCC1CCCC1)Nc1ccc([N+](=O)[O-])cn1	2	/	12	-10	4	4	/	/
Cc1ccc2c(c1)c1c(n2CC(O)Cn2c(C)nc3ccccc32)C(=O)CCC1 (stereo unspecified)	1	-16	3	-1	-31	-1	/	/
